According to ChEMBL document CHEMBL5236662, “Synthesis and biological evaluation of tert-butyl ester and ethyl ester prodrugs of L-γ-methyleneglutamic acid amides for cancer” (Bioorg Med Chem, 2023):

tested on: BNC3; test: Antiproliferative activity against human BNC3 cells assessed as suppression of cell growth incubated for 24 to 72 hrs by CCK-8 assay; type: functional, cell-based; conditions: dose 10-300 µM, time 24-72 hrs
How it was run: (§1)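 Primary patient-derived glioblastoma lines were grown in RPMI 1640 with 10% FBS. Cells were seeded at 3,000 per well and dosed 24 h later at 10, 50, 100, 200 and 300 μM for 24 or 72 h, with BiCNU as control. CCK-8 was added and OD450 read after 2 h at 37 °C. Data are % cell survival, from 3 independent replicates.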

Row | Compound | Activity
1 | C=C(C[C@H](N)C(=O)O)C(=O)Nc1ccc(F)cc1 | Dose-Dependent Effect
2 | C=C(C[C@H](N)C(=O)O)C(=O)N1CCCCC1 | Dose-Dependent Effect
3 | C=C(C[C@H](N)C(=O)O)C(=O)NC1CC1 | Dose-Dependent Effect
4 | C=C(C[C@H](N)C(=O)O)C(=O)NCc1ccc([N+](=O)[O-])cc1 | Dose-Dependent Effect
5 | C=C(C[C@H](N)C(=O)O)C(=O)Nc1ccccc1 | Dose-Dependent Effect
6 | C=C(C[C@H](N)C(=O)O)C(=O)NCc1ccccc1 | Dose-Dependent Effect

tested on: BNC6; test: Antiproliferative activity against human BNC6 cells assessed as suppression of cell growth incubated for 24 to 72 hrs by CCK-8 assay; type: functional, cell-based; conditions: dose 10-300 µM, time 24-72 hrs; how it was run: as §1

Row | Compound | Activity
7 | C=C(C[C@H](N)C(=O)O)C(=O)Nc1ccc(F)cc1 | Dose-Dependent Effect
8 | C=C(C[C@H](N)C(=O)O)C(=O)N1CCCCC1 | Dose-Dependent Effect
9 | C=C(C[C@H](N)C(=O)O)C(=O)NC1CC1 | Dose-Dependent Effect
10 | C=C(C[C@H](N)C(=O)O)C(=O)NCc1ccc([N+](=O)[O-])cc1 | Dose-Dependent Effect
11 | C=C(C[C@H](N)C(=O)O)C(=O)Nc1ccccc1 | Dose-Dependent Effect
12 | C=C(C[C@H](N)C(=O)O)C(=O)NCc1ccccc1 | Dose-Dependent Effect

tested on: not listed separately; test: Antiproliferative activity against human BNC3 cells assessed as inhibition of cell growth incubated for 72 hrs by CCK-8 assay; type: functional, cell-based; conditions: BNC3, 72 h; how it was run: as §1

Row | Compound | IC50 [µM]
13 | C=C(C[C@H](N)C(=O)O)C(=O)Nc1ccc(F)cc1 | 182
14 | C=C(C[C@H](N)C(=O)O)C(=O)N1CCCCC1 | 158
15 | C=C(C[C@H](N)C(=O)O)C(=O)NC1CC1 | 171
16 | C=C(C[C@H](N)C(=O)O)C(=O)NCc1ccc([N+](=O)[O-])cc1 | 156
17 | O=NN(CCCl)C(=O)NCCCl [CARMUSTINE] | 157
18 | C=C(C[C@H](N)C(=O)O)C(=O)Nc1ccccc1 | 218
19 | C=C(C[C@H](N)C(=O)O)C(=O)NCc1ccccc1 | 171

tested on: not listed separately; test: Antiproliferative activity against human BNC6 cells assessed as inhibition of cell growth incubated for 72 hrs by CCK-8 assay; type: functional, cell-based; conditions: BNC6, 72 h; how it was run: as §1

Row | Compound | IC50 [µM]
20 | C=C(C[C@H](N)C(=O)O)C(=O)Nc1ccc(F)cc1 | 194
21 | C=C(C[C@H](N)C(=O)O)C(=O)N1CCCCC1 | 199
22 | C=C(C[C@H](N)C(=O)O)C(=O)NC1CC1 | 187
23 | C=C(C[C@H](N)C(=O)O)C(=O)NCc1ccc([N+](=O)[O-])cc1 | 180
24 | O=NN(CCCl)C(=O)NCCCl [CARMUSTINE] | 160
25 | C=C(C[C@H](N)C(=O)O)C(=O)Nc1ccccc1 | 210
26 | C=C(C[C@H](N)C(=O)O)C(=O)NCc1ccccc1 | 188

tested on: not listed separately; test: Antiproliferative activity against human WSU-HN30 cells assessed as inhibition of cell growth incubated for 72 hrs by CCK-8 assay; type: functional, cell-based; conditions: WSU-HN30, 72 h
How it was run: (§2)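 Radiotherapy-resistant HNSCC lines were used: HN30 from pharynx SCC and HN31 from a lymph-node metastasis of the same patient. Cells in RPMI 1640 with 10% FBS were seeded at 3,000 per well and treated 24 h later with 10–300 μM (5 levels) for 24 or 72 h, with cisplatin as control. CCK-8 was read at OD450 after 2 h. Data are % survival, n = 3 independent experiments.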

Row | Compound | IC50 [µM]
27 | C=C(C[C@H](N)C(=O)O)C(=O)Nc1ccc(F)cc1 | 220
28 | C=C(C[C@H](N)C(=O)O)C(=O)N1CCCCC1 | 97
29 | C=C(C[C@H](N)C(=O)O)C(=O)NC1CC1 | 105
30 | C=C(C[C@H](N)C(=O)O)C(=O)NCc1ccc([N+](=O)[O-])cc1 | 91.8
31 | C=C(C[C@H](N)C(=O)O)C(=O)Nc1ccccc1 | 92.9
32 | C=C(C[C@H](N)C(=O)O)C(=O)NCc1ccccc1 | 119

tested on: not listed separately; test: Antiproliferative activity against human WSU-HN31 cells assessed as inhibition of cell growth incubated for 72 hrs by CCK-8 assay; type: functional, cell-based; conditions: WSU-HN31, 72 h; how it was run: as §2

Row | Compound | IC50 [µM]
33 | C=C(C[C@H](N)C(=O)O)C(=O)Nc1ccc(F)cc1 | 202
34 | C=C(C[C@H](N)C(=O)O)C(=O)N1CCCCC1 | 207
35 | C=C(C[C@H](N)C(=O)O)C(=O)NC1CC1 | 196
36 | C=C(C[C@H](N)C(=O)O)C(=O)NCc1ccc([N+](=O)[O-])cc1 | 194
37 | C=C(C[C@H](N)C(=O)O)C(=O)Nc1ccccc1 | 199
38 | C=C(C[C@H](N)C(=O)O)C(=O)NCc1ccccc1 | 199

tested on: WSU-HN30; test: Antiproliferative activity against human WSU-HN30 cells assessed as suppression of cell growth incubated for 24 to 72 hrs by CCK-8 assay; type: functional, cell-based; conditions: dose 10-300 µM, time 24-72 hrs; how it was run: as §2

Row | Compound | Activity
39 | C=C(C[C@H](N)C(=O)O)C(=O)Nc1ccc(F)cc1 | Dose-Dependent Effect
40 | C=C(C[C@H](N)C(=O)O)C(=O)N1CCCCC1 | Dose-Dependent Effect
41 | C=C(C[C@H](N)C(=O)O)C(=O)NC1CC1 | Dose-Dependent Effect
42 | C=C(C[C@H](N)C(=O)O)C(=O)NCc1ccc([N+](=O)[O-])cc1 | Dose-Dependent Effect
43 | C=C(C[C@H](N)C(=O)O)C(=O)Nc1ccccc1 | Dose-Dependent Effect
44 | C=C(C[C@H](N)C(=O)O)C(=O)NCc1ccccc1 | Dose-Dependent Effect

tested on: WSU-HN31; test: Antiproliferative activity against human WSU-HN31 cells assessed as suppression of cell growth incubated for 24 to 72 hrs by CCK-8 assay; type: functional, cell-based; conditions: dose 10-300 µM, time 24-72 hrs; how it was run: as §2

Row | Compound | Activity
45 | C=C(C[C@H](N)C(=O)O)C(=O)Nc1ccc(F)cc1 | Dose-Dependent Effect
46 | C=C(C[C@H](N)C(=O)O)C(=O)N1CCCCC1 | Dose-Dependent Effect
47 | C=C(C[C@H](N)C(=O)O)C(=O)NC1CC1 | Dose-Dependent Effect
48 | C=C(C[C@H](N)C(=O)O)C(=O)NCc1ccc([N+](=O)[O-])cc1 | Dose-Dependent Effect
49 | C=C(C[C@H](N)C(=O)O)C(=O)Nc1ccccc1 | Dose-Dependent Effect
50 | C=C(C[C@H](N)C(=O)O)C(=O)NCc1ccccc1 | Dose-Dependent Effect

tested on: MCF7; test: Antiproliferative activity against human MCF7 cells assessed as inhibition of cell growth incubated for 72 hrs by Hoechst 33342/propidium iodide staining based fluorescence analysis; type: functional; conditions: MCF7, 72 h

Row | Compound | IC50 [µM]
51 | C=C1C[C@@H](C(=O)OC(C)(C)C)NC1=O | > 1000

tested on: SK-BR-3; test: Antiproliferative activity against human SK-BR-3 cells assessed as inhibition of cell growth incubated for 72 hrs by Hoechst 33342/propidium iodide staining based fluorescence analysis; type: functional; conditions: SK-BR-3, 72 h

Row | Compound | IC50 [µM]
52 | C=C1C[C@@H](C(=O)OC(C)(C)C)NC1=O | > 1000

tested on: MDA-MB-231; test: Antiproliferative activity against human MDA-MB-231 cells assessed as inhibition of cell growth incubated for 72 hrs by Hoechst 33342/propidium iodide staining based fluorescence analysis; type: functional; conditions: MDA-MB-231, 72 h

Row | Compound | IC50 [µM]
53 | C=C1C[C@@H](C(=O)OC(C)(C)C)NC1=O | < 1000

tested on: not listed separately; test: Cytotoxicity against human MCF-10A cells assessed as inhibition of cell growth incubated for 72 hrs by Hoechst 33342/propidium iodide staining based fluorescence analysis; type: toxicity; conditions: human, MCF-10A cells

Row | Compound | IC50 at 72 h [µM]
54 | C=C1C[C@@H](C(=O)OC(C)(C)C)NC1=O | > 1000
55 | C=C(C[C@H](N)C(=O)O)C(=O)Nc1ccc(F)cc1 | > 1000
56 | C=C(C[C@H](N)C(=O)O)C(=O)N1CCCCC1 | > 1000
57 | C=C(C[C@H](N)C(=O)O)C(=O)NC1CC1 | > 1000
58 | C=C(C[C@H](N)C(=O)O)C(=O)NCc1ccc([N+](=O)[O-])cc1 | > 1000
59 | C=C(C[C@H](N)C(=O)O)C(=O)Nc1ccccc1 | > 1000
60 | C=C(C[C@H](N)C(=O)O)C(=O)NCc1ccccc1 | > 1000

tested on: not listed separately; test: Cytotoxicity against human MCF-10A cells assessed as inhibition of cell growth incubated for 24 hrs by Hoechst 33342/propidium iodide staining based fluorescence analysis; type: toxicity; conditions: human, MCF-10A cells

Row | Compound | IC50 at 24 h [µM]
61 | C=C(C[C@H](N)C(=O)O)C(=O)Nc1ccc(F)cc1 | > 1000
62 | C=C(C[C@H](N)C(=O)O)C(=O)N1CCCCC1 | > 1000
63 | C=C(C[C@H](N)C(=O)O)C(=O)NC1CC1 | > 1000
64 | C=C(C[C@H](N)C(=O)O)C(=O)NCc1ccc([N+](=O)[O-])cc1 | > 1000
65 | C=C(C[C@H](N)C(=O)O)C(=O)Nc1ccccc1 | > 1000
66 | C=C(C[C@H](N)C(=O)O)C(=O)NCc1ccccc1 | > 1000

tested on: MCF7; test: Antiproliferative activity against human MCF7 cells assessed as inhibition of cell growth incubated for 24 hrs by Hoechst 33342/propidium iodide staining based fluorescence analysis; type: functional; conditions: MCF7, 24 h

Row | Compound | IC50 [µM]
67 | C=C(C[C@H](N)C(=O)O)C(=O)Nc1ccccc1 | > 1000
68 | C=C(C[C@H](N)C(=O)O)C(=O)NCc1ccccc1 | > 1000
